Shown are actives, neighbours in structure and some others; about 1.8% of the full set was active somewhere.
M5 antag: human M5 muscarinic receptor antagonists, primary screen, CHO cells, Fluo-8 calcium fluorescence; Muscarinic acetylcholine receptor M5 (Homo sapiens), P08912; inhibition, % at 3 µM; CHO-hM5 cells, ACh EC80; AID 624040, 2012; 0.59% of 360,000 active;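 active means inhibition above a per-plate cutoff, the mean of that plate's test compounds plus 3 SD, cut at about 27% in these data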;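 further: 0% = acetylcholine EC80 with DMSO and 100% = DMSO without agonist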
CHRM4 antagonist: human M4 muscarinic receptor antagonists, primary screen, CHO cells, Fluo-8 calcium fluorescence | Muscarinic acetylcholine receptor M4 (Homo sapiens), P08173 | CHO-hM4 cells, ACh EC80 | inhibition, % at 3 µM | 0.73% of 360,000 active;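 active means inhibition above its plate's cutoff, the mean inhibition of sample wells plus 3 SD, cut at about 27% in these data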;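 further: 0% = acetylcholine EC80 with DMSO and 100% = DMSO without agonist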
Target sequence (P08173 whole entry, looked up): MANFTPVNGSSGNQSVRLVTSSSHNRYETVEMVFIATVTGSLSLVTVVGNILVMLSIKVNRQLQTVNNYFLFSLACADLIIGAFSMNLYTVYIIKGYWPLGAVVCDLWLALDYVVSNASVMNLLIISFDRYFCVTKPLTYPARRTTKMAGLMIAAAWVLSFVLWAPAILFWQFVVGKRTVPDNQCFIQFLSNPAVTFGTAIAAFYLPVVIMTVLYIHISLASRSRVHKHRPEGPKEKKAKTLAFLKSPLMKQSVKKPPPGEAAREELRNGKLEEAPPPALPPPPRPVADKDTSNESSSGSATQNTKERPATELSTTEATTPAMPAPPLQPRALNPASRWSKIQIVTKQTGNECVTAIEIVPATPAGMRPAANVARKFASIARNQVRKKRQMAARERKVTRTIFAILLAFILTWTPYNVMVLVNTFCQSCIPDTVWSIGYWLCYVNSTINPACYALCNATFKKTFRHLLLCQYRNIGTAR
CHRM5 PAM: human M5 muscarinic receptor positive allosteric modulators, primary screen, CHO-K1 cells, Fluo-8 calcium fluorescence. activation, % at 3 µM. 0.3% of 360,000 active. Muscarinic acetylcholine receptor M5 (Homo sapiens), P08912. AID 624038, 2012. CHO-K1 hM5, ACh EC20 PAM; 0% = ACh EC20, 100% = ACh EC100;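 active means activation above the run cutoff, the mean activation of all test compounds plus 3 SD, cut at about 18% in these data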
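Assay system: CHO-K1 hM5 cells. Also added: acetylcholine at EC20 concentration, added after compound. Dosing: 3 µM, single dose. Times: compound preincubation 140 s before EC20 acetylcholine addition. Signal: Fluo-8 calcium fluorescence. Measure: % activation relative to EC20 and EC100 ACh responses. Repeats: singlicate, one well per test compound.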
M4 ag: human M4 muscarinic receptor agonists, primary screen, CHO-K1 cells, Fluo-8 calcium fluorescence; Muscarinic acetylcholine receptor M4 (Homo sapiens), P08173; CHO-K1 hM4/Gqi5; vehicle 0%, full acetylcholine response 100%; activation, % at 3 µM; 0.14% of 360,000 active;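 active means activation above the run mean over all test wells plus 3 SD, cut at about 32% in these data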;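 further: peak over basal fluorescence ratio per well then scaled between controls; 0% = DMSO wells and 100% = acetylcholine at EC100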
CHRM4 PAM: human M4 muscarinic receptor positive allosteric modulators, primary screen, CHO-K1 cells, Fluo-8 calcium fluorescence; CHO-K1 hM4/Gqi5, ACh EC20; 0% = ACh EC20, 100% = maximal ACh; 0.4% of 360,000 active; AID 624126, 2012; Muscarinic acetylcholine receptor M4 (Homo sapiens), P08173; activation, % at 3 µM;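 active means activation above its plate's cutoff, the mean activation of sample wells plus 3 SD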
CHRM5 agonist: human M5 muscarinic receptor agonists, primary screen, CHO-K1 cells, Fluo-8 calcium fluorescence; 0.19% of 360,000 active; CHO-K1 hM5 cells; 0% DMSO wells, 100% maximal acetylcholine response; activation, % at 3 µM;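 active means activation above the run's mean over test compounds plus 3 SD, cut at about 23% in these data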;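 further: signal is peak over basal fluorescence ratio across the kinetic read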
The depositor's hits bear a star; + = active, no number.

SMILES | M5 antag | CHRM4 antagonist | CHRM5 PAM | M4 ag | CHRM4 PAM | CHRM5 agonist
COc1cccc(OCC(=O)Nc2ccncc2)c1 | 16 | -3 | -6 | 7 | -3 | 3
CC(c1ccccc1)C1OCC(C[N+]2(C)CCCCC2)O1 (stereo unspecified) | 30* | 45* | -18 | 0 | -24 | -9
CC(CN(C)C)CN1c2ccccc2CCc2ccccc21 (stereo unspecified) | 99* | 87* | -19 | 6 | -19 | 0
COc1ccccc1Cn1c(=S)[nH]c2cc(C(=O)N3CC(C)CC(C)C3)ccc2c1=O (stereo unspecified) | 8 | -12 | -3 | 0 | 10 | 2
COc1ccc(OCCSc2nc3nc(C)cc(C)n3n2)cc1 | 1 | 5 | 1 | 0 | 0 | 4
O=C(O)c1ccc(O)cc1O | 4 | 8 | -1 | 2 | 8 | 3
Cc1cc(C)c2c(n1)sc1c(N3CCCCC3)ncnc12 | 0 | -9 | 4 | 2 | 23* | -2
COc1ccccc1N(CC(O)CN1CCC(C)CC1)S(=O)(=O)c1ccccc1 (stereo unspecified) | 11 | -9 | -6 | 0 | 0 | -4
COc1ccc(OC)c(-n2c(SCC(=O)NCc3ccco3)nnc2-c2c[nH]c3ccccc23)c1 | -4 | 40* | -5 | 0 | -12 | -1
CCn1c(SCC(=O)Nc2cc(Cl)ccc2OC)nnc1C1CC1 | 4 | 12 | 2 | 1 | 0 | -1
O=C(O)CSCC(=O)NCc1ccc(Cl)cc1 | 5 | -14 | -1 | 2 | 28* | 0
O=C(/C=C/c1cccc(Cl)c1Cl)OCC(=O)N1CCOCC1 | -15 | -14 | -5 | 2 | 2 | -5
COc1ccc(CCNC(=O)CCNC(=O)c2ccco2)cc1OC | 19 | -2 | -5 | 1 | 4 | -3
C[N+](C)(C)CC/C=C1/c2ccccc2CSc2ccccc21 | 99* | 96* | -26 | 0 | -18 | -12
CC(C)C(=O)Nc1nc2cc3c(cc2s1)OCCO3 | 6 | 0 | -4 | -1 | -8 | 3
CCCCCCN[C@H]1CCC2C3CC=C4C[C@@H](O)CC[C@]4(C)C3CC[C@@]21C (stereo partly specified) | 12 | 37* | -18 | 12 | -12 | -10
Cc1c(Br)cc(C(=O)NCc2ccco2)c(C)c1C | -3 | 8 | 1 | 1 | -1 | -10
OCC[C@@H]1C[C@H](O)[C@@H](O)[C@@]2(OCc3ccc4ccccc4c32)O1 | 2 | -2 | 4 | 0 | -1 | 4
N#C/C(=C\c1ccc(O)cc1)c1nc2ccccc2o1 | 10 | 14 | -9 | 9 | -11 | 10
Cc1cccc(N2C(=O)CN=C2Nc2nc(C)cc(C)n2)c1 | -1 | -15 | -7 | 1 | 18* | -5
CC(=O)c1csc(CS(=O)(=O)c2ccccn2)n1 | 26 | 12 | 20* | 12 | -11 | 4
Cc1cc(NC2CCCCC2)nc(NCc2ccccc2)n1 | 30* | 26 | -19 | 23 | -13 | 6
Cc1noc(C)c1S(=O)(=O)Nc1ccc(C(=O)N2CCc3ccccc3C2)cc1 | -18 | -1 | 20* | 3 | -1 | -2
COc1ccc(-n2nnnc2C(c2ccccc2)N2CCN(C/C=C/c3ccccc3)CC2)cc1 (stereo unspecified) | 72* | 32* | -22 | 3 | -16 | -8
S=C(NCc1ccc(Cl)cc1)Nc1ccncc1 | 41* | 16 | -15 | 18 | -9 | 6
SMILES | M5 antag | CHRM4 antagonist | CHRM5 PAM | M4 ag | CHRM4 PAM | CHRM5 agonist
CCOC(=O)C1(CCOc2ccccc2)CCN(Cc2ccc(O)c(OCC)c2)CC1 | 31* | -13 | -18 | 12 | -12 | -5
Cc1cccc(NC(=O)CSc2nncn2N)c1C | 3 | -11 | -3 | 0 | 0 | 0
CC(=O)Oc1ccccc1N1C(=O)c2ccc(C(=O)O)cc2C1=O | 2 | 31* | 12 | 2 | 28 | -1
O=C(C1CCN(S(=O)(=O)c2cnc[nH]2)CC1)N1CCN(c2ccc([N+](=O)[O-])cc2)CC1 | 12 | -9 | -2 | 1 | 14* | -4
Cc1[nH]nc(C(=O)NN=Cc2ccccc2Cl)c1N=NN(C)C | 3 | 5 | -1 | 0 | 3 | 2
Cc1cc(C(=O)N2CCN(c3ccc([N+](=O)[O-])cc3)CC2)co1 | 1 | 33* | -7 | 17 | 41* | 2
Clc1ccc(OCc2nc(-c3ccccn3)no2)c(Br)c1 | 1 | -12 | -9 | 0 | -8 | -1
Cc1cc(NC(=O)COC(=O)c2cnccn2)ccc1Br | -4 | 4 | 11 | 3 | 2 | 2
CC1CCCC(NC(=O)COC(=O)c2ccc(Br)o2)C1C (stereo unspecified) | 15 | -3 | 4 | 2 | 22* | -1
Fc1ccc(C(CCCn2nnc(-c3cccnc3)n2)c2ccc(F)cc2)cc1 | 22 | 29* | -54 | 6 | -18 | -10
O=C(NCCCNC(=O)c1cnccn1)c1ccc(Cl)cc1 | 17 | 0 | 0 | 2 | 1 | -3
O=C(CCN1CCOCC1)N1c2ccccc2Sc2ccc(Cl)cc21 | 95* | 57* | -17 | 1 | -19 | -7
O=C(O)CC(SCC(=O)Nc1ccccc1)C(=O)O (stereo unspecified) | -2 | -12 | 6 | 0 | 22* | 1
CC1(C(=O)O)COC(c2ccc(Cl)cc2)OC1 (stereo unspecified) | 2 | -1 | 5 | 1 | 9 | -3
CSc1ccccc1CNc1nc(NCC2CC2)nc2ccsc12 | 30* | 18 | -16 | 15 | -11 | 3
CCOC(=O)Cc1csc(NC(=O)Nc2cccc(Cl)c2)n1 | 29* | 0 | -18 | 17 | -9 | 5
CCCCS(=O)(=O)N1CCCC(C(=O)Oc2ccc(Cl)cc2)C1 (stereo unspecified) | -10 | -16 | 9 | 2 | 13 | 6
CC1=C(C(=O)N(C)C)CC(CC(=O)NCCc2ccccn2)C(=O)N1Cc1ccc(F)cc1 (stereo unspecified) | -2 | -3 | -2 | 1 | -3 | 2
Cc1ccc(NC(=O)CCC(=O)Nc2nnc(C3CCCCC3)s2)cc1 | 5 | 0 | 4 | 0 | 20* | -6
Cc1cc(NC(=O)COc2ccc(F)c(Cl)c2)no1 | 0 | -9 | -2 | 2 | 19* | -2

Screens as filed in PubChem BioAssay.
